Data published in ChEMBL document CHEMBL1134897, “C-3 Amido-indole cannabinoid receptor modulators” (Bioorg Med Chem Lett, 2002).

Target: Cannabinoid receptor (Homo sapiens) (UniProt P34972+P21554)
Assay: Ratio of binding affinity of the CB1 receptor to that of CB2 receptor; NT means not tested
Assay type: protein assay
How it was run: (§1)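 Membranes (50 µg) from CHO-K1 cells expressing human CB2 or CB1. Tracer is [5,7-3H]WIN 55,212-2 mesylate for CB2 and CP55,940 for CB1, routinely at 10 nM. Incubated with test compound in HEPES pH 7.4 buffer (EDTA, MgCl₂, 0.3% BSA) for 2 h at room temperature with shaking. Bound label is collected by filtration and counted by scintillation. Single-point values are % inhibition at […] test compound.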

Cannabinoid receptor (Homo sapiens), sequence (P21554 whole entry, looked up): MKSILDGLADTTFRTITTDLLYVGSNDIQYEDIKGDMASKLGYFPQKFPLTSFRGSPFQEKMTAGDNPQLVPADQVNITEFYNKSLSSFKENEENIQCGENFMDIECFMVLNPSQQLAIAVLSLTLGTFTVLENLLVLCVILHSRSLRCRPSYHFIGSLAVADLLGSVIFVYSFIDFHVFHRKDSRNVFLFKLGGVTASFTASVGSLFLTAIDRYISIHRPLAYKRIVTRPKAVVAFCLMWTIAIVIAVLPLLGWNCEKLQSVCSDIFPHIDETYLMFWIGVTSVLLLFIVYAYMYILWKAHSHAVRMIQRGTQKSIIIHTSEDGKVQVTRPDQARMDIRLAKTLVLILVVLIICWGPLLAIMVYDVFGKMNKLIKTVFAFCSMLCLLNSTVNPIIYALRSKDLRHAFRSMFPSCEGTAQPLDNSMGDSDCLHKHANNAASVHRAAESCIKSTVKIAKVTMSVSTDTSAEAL
Cannabinoid receptor (Homo sapiens), sequence (P34972 whole entry, looked up): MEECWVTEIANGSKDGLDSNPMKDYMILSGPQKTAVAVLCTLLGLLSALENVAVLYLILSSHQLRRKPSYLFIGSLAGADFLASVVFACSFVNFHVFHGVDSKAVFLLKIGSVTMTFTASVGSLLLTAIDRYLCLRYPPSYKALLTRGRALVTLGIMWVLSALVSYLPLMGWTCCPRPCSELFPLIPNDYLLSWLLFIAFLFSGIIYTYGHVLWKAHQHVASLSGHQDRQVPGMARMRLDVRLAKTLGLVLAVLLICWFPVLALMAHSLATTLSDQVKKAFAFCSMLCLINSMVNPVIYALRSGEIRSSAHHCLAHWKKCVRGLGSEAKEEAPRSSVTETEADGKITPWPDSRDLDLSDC

| Structure (SMILES) | Ratio |
| --- | --- |
| CCCCCOc1cc(/C=C/C(=O)N[C@@H](Cc2ccccc2)C(=O)OC)ccc1OC | 0.59 |

Target: T1, Cannabinoid receptor 1 (Homo sapiens, UniProt P21554)
T1 sequence (P21554 whole entry): as the sequence (P21554 whole entry, looked up) above
Assay: Binding affinity against human Cannabinoid receptor 1 expressed in CHO cells by using CP-55940 as Radioactive tracer at 1 uM
Assay type: cell-based

| Structure (SMILES) | inhibition [%] |
| --- | --- |
| CCCCCOc1cc(/C=C/C(=O)N[C@@H](Cc2ccccc2)C(=O)OC)ccc1OC | 51 |

Target: T1, Cannabinoid receptor 1
Assay: Binding affinity against human Cannabinoid receptor 1 expressed in CHO cells by using CP-55940 as Radioactive tracer
Assay type: cell-based

| Structure (SMILES) | Ki [µM] |
| --- | --- |
| COC(=O)[C@H](Cc1ccccc1)NC(=O)c1c(C)n(CCN2CCOCC2)c2c(OC)cccc12 | 4 |
| CCCCCOc1cc(/C=C/C(=O)N[C@@H](Cc2ccc(O)cc2)C(=O)OC)ccc1OC | 5.7 |

Target: T2, Cannabinoid receptor 2 (Homo sapiens, UniProt P34972)
T2 sequence (P34972 whole entry): as the sequence (P34972 whole entry, looked up) above
Assay: Binding affinity against human CB2 receptor expressed in CHO cells by using WIN-55212-2 Mesylate [573H] as Radioactive tracer
Assay type: cell-based
How it was run: as §1

| Structure (SMILES) | Ki [nM] |
| --- | --- |
| COc1cccc2c(C(=O)NC3C(C)(C)[C@@H]4CC[C@@]3(C)C4)c(C)n(CCCN3CCOCC3)c12 (some centres undefined) | 25 |
| CCC(=O)[C@H](Cc1ccccc1)NC(=O)c1c(C)n(CCN2CCOCC2)c2c(OC)cccc12 | 24 |
| CO/N=C(\C)[C@H](Cc1ccccc1)NC(=O)c1c(C)n(CCN2CCOCC2)c2c(OC)cccc12 | 184 |
| COc1cccc2c(C(=O)N[C@@H](Cc3ccccc3)c3ccno3)c(C)n(CCN3CCOCC3)c12 | 169 |
| CCCCCn1c(C)c(C(=O)NC2C(C)(C)[C@@H]3CC[C@@]2(C)C3)c2cccc(OC)c21 (some centres undefined) | 5 |
| COc1cccc2c(C(=O)NC3CC(C)(C)CCC3(C)C)cn(CCN3CCOCC3)c12 (centres undefined) | 22 |
| COc1cc(Cl)cc2c(C(=O)N[C@@H]3C4(C)CCC(C4)C3(C)C)c(C)n(CCN3CCOCC3)c12 (some centres undefined) | 251 |
| CCc1c(C(=O)N[C@H]2C3(C)CCC(C3)C2(C)C)c2cccc(OC)c2n1CCN1CCOCC1 (some centres undefined) | 103 |
| COc1cccc2c(C(=O)N[C@@H]3C4(C)CCC(C4)C3(C)C)cn(CCN3CCOCC3)c12 (some centres undefined) | 13 |
| COc1cccc2c(C(=O)N[C@@H](Cc3ccccc3)c3ccon3)c(C)n(CCN3CCOCC3)c12 | 235 |
| COc1cccc2c(C(=O)NC3CCCC3(C)C)c(C)n(CCN3CCOCC3)c12 (centres undefined) | 205 |
| COCCn1c(C)c(C(=O)NC2C(C)(C)[C@@H]3CC[C@@]2(C)C3)c2cccc(OC)c21 (some centres undefined) | 60 |
| COc1cccc2c(C(=O)N[C@@H](Cc3ccccc3)C(C)=O)c(C)n(CCN3CCOCC3)c12 | 8 |
| COC(=O)[C@H](Cc1cscn1)NC(=O)c1c(C)n(CCN2CCOCC2)c2c(OC)cccc12 | 20 |
| COC(=O)[C@H](Cc1ccccc1)NC(=O)c1c(C)n(CCN2CCOCC2)c2ccccc12 | 250 |
| COc1cccc2c(C(=O)N[C@@H]3C(C)(C)[C@@H]4CC[C@@]3(C)C4)c(C)n(CCN3CCCCC3)c12 | 89 |
| CNC(=O)[C@H](Cc1ccccc1)NC(=O)c1c(C)n(CCN2CCOCC2)c2c(OC)cccc12 | 294 |
| COc1cccc2c(C(=O)NC3C4(C)CCC(C4)C3(C)C)cn(CCN3CCOCC3)c12 (centres undefined) | 12 |
| COc1cccc2c(C(=O)N[C@@H](C)Cc3ccccc3)cn(CCN3CCOCC3)c12 | 71 |
| COc1cccc2c(C(=O)NC3CC(C)(C)CCC3(C)C)c(C)n(CCN3CCOCC3)c12 (centres undefined) | 38 |
| COc1cccc2c(C(=O)N[C@@H]3C4(C)CCC(C4)C3(C)C)c(C)n(CCN3CCOCC3)c12 (some centres undefined) | 41 |
| COc1cc(F)cc2c(C(=O)N[C@H]3C4(C)CCC(C4)C3(C)C)c(C)n(CCN3CCOCC3)c12 (some centres undefined) | 18 |
| COc1cccc2c(C(=O)N[C@H]3C4(C)CCC(C4)C3(C)C)c(C)n(CCN3CCOCC3)c12 (some centres undefined) | 30 |
| COC(=O)[C@H](Cc1cccs1)NC(=O)c1c(C)n(CCN2CCOCC2)c2c(OC)cccc12 | 12 |
| COc1cccc2c(C(=O)N[C@H](C)Cc3ccccc3)c(C)n(CCN3CCOCC3)c12 | 263 |
| COc1cccc2c(C(=O)NC3C(C)(C)[C@@H]4CC[C@@]3(C)C4)c(C)n(CCN(C)C)c12 (some centres undefined) | 505 |
| COC(=O)[C@H](Cc1cccc(Cl)c1)NC(=O)c1c(C)n(CCN2CCOCC2)c2c(OC)cccc12 | 31 |

Target: T2, Cannabinoid receptor 2
Assay: Displacement of WIN-55212-2-Mesylate [573H] from human CB2 receptor expressed in CHO cells at 100 nM
Assay type: cell-based
How it was run: as §1

| Structure (SMILES) | inhibition [%] |
| --- | --- |
| COc1ccc2c(C(=O)N[C@@H]3C4(C)CCC(C4)C3(C)C)c(C)n(CCN3CCOCC3)c2c1OC (some centres undefined) | 0 |
| COc1cccc2c(C(=O)N[C@@H](Cc3ccccc3)C(=O)N(C)C)c(C)n(CCN3CCOCC3)c12 | 29 |
| COc1c(Cl)ccc2c(C(=O)N[C@@H]3C4(C)CCC(C4)C3(C)C)c(C)n(CCN3CCOCC3)c12 (some centres undefined) | 15 |
| CC[C@H](Cc1ccccc1)NC(=O)c1c(C)n(CCN2CCOCC2)c2c(OC)cccc12 | 18 |
| COC[C@H](Cc1ccccc1)NC(=O)c1c(C)n(CCN2CCOCC2)c2c(OC)cccc12 | 6 |
| COc1cccc2c(C(=O)N[C@H](C#N)Cc3ccccc3)c(C)n(CCN3CCOCC3)c12 | 18 |
| COc1ccc(Br)c2c(C(=O)N[C@@H]3C4(C)CCC(C4)C3(C)C)c(C)n(CCN3CCOCC3)c12 (some centres undefined) | 42 |
| COc1cccc2c(C(=O)NC3C4(C)CCC(C4)C3(C)C)c(C)n(CCN3CCCC3)c12 (centres undefined) | 25 |
| COc1ccc(C#N)c2c(C(=O)N[C@@H]3C4(C)CCC(C4)C3(C)C)c(C)n(CCN3CCOCC3)c12 (some centres undefined) | 33 |
| COc1cc(OC)c2c(c1)c(C(=O)N[C@@H]1C3(C)CCC(C3)C1(C)C)c(C)n2CCN1CCOCC1 (some centres undefined) | 0 |
| COc1cccc2c(C(=O)N[C@@H](Cc3ccccc3)c3cc[nH]n3)c(C)n(CCN3CCOCC3)c12 | 7 |
| CCCc1c(C(=O)N[C@@H]2C3(C)CCC(C3)C2(C)C)c2cccc(OC)c2n1CCN1CCOCC1 (some centres undefined) | 6 |
| COc1ccc(Cl)c2c(C(=O)N[C@@H]3C4(C)CCC(C4)C3(C)C)c(C)n(CCN3CCOCC3)c12 (some centres undefined) | 11 |

Target: T2, Cannabinoid receptor 2
Assay: Binding affinity against human Cannabinoid receptor 2 expressed in CHO cells by using WIN-55212-2 Mesylate [573H] as Radioactive tracer
Assay type: cell-based
How it was run: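 Membranes (50 µg) from CHO-K1 cells expressing human CB2 or CB1. Incubated with test compound in HEPES pH 7.4 buffer (EDTA, MgCl₂, 0.3% BSA) for 2 h at room temperature with shaking. Bound label is collected by filtration and counted by scintillation.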

| Structure (SMILES) | Ki [nM] |
| --- | --- |
| CCCCCOc1cc(/C=C/C(=O)N[C@@H](Cc2ccccc2)C(=O)OC)ccc1OC | 86 |
| COC(=O)[C@H](Cc1ccccc1)NC(=O)c1c(C)n(CCN2CCOCC2)c2c(OC)cccc12 | 8 |
| CCCCCOc1cc(/C=C/C(=O)N[C@@H](Cc2ccc(O)cc2)C(=O)OC)ccc1OC | 120 |

Species on record: Mus musculus
Assay: Inhibition of LPS-induced nuclear factor-kappa B (NFkB) activation and TNF production in mouse
Assay type: functional, organism-based
How it was run: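 Female Balb/c mice, 6–8 weeks old, n=8 per group, received LPS (E. coli 0111:B4) at 50 ug/kg i.p. in sterile saline. Blood was taken 90 min later and serum TNF-α measured by ELISA. Compound was dosed i.v. or orally, as solutions in various vehicles, before or at the time of LPS injection.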

| Structure (SMILES) | IC50 [µM] |
| --- | --- |
| COC(=O)[C@H](Cc1ccccc1)NC(=O)c1c(C)n(CCN2CCOCC2)c2c(OC)cccc12 | 12 |
| Cc1c(C(=O)c2cccc3ccccc23)c2cccc3c2n1[C@H](CN1CCOCC1)CO3 [WIN-552122] | 8 |
